From ChEMBL document CHEMBL4392833, “Thiazolyl-pyrazole derivatives as potential antimycobacterial agents” (Bioorg Med Chem Lett, 2019) come the findings set out here.

The test system of data set [1] is Mycobacterium tuberculosis. The experiment in a line: Antitubercular activity against dormant stage of Mycobacterium tuberculosis H37Ra ATCC 25177 assessed as growth inhibition at 30 ug/ml after 12 days by XRMA relative to control. It counts as functional. The conditions noted are these: H37Ra ATCC 25177, 288 h.
In data set [2] the test system is Mycobacterium tuberculosis. The experiment in a line: Antitubercular activity against dormant stage of Mycobacterium tuberculosis H37Ra ATCC 25177 assessed as growth inhibition at 10 ug/ml after 12 days by XRMA relative to control. The conditions noted are these: H37Ra ATCC 25177, 288 h. It counts as functional.
In data set [3] the test system is Mycobacterium tuberculosis. The experiment in a line: Antitubercular activity against dormant stage of Mycobacterium tuberculosis H37Ra ATCC 25177 assessed as growth inhibition at 3 ug/ml after 12 days by XRMA relative to control. It counts as functional. The conditions noted are these: H37Ra ATCC 25177, 288 h.
Data set [4] has as its system Mycobacterium tuberculosis. The experiment in a line: Antitubercular activity against dormant stage of Mycobacterium tuberculosis H37Ra ATCC 25177 infected in human THP1 cells by nitrate reductase assay. The format is functional, organism-based. To be noted: for MIC90: H37Ra ATCC 25177; for IC50: H37Ra ATCC 25177, THP-1.
The test system of data set [5] is Mycobacterium tuberculosis. The experiment in a line: Antitubercular activity against dormant stage of Mycobacterium tuberculosis H37Ra ATCC 25177 by two fold dilution technique. It counts as functional. The method, boiled down:
(§1)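 MIC against dormant-stage bacilli, read out by XTT reduction menadione assay (XRMA), with rifampicin MIC determined the same way as reference.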

The subject of data set [6] is THP-1. The experiment in a line: Cytotoxicity against human THP1 cells at 30 ug/ml. The format is cell-based.
Data set [7] relates to THP-1. The experiment in a line: Cytotoxicity against human THP1 cells at 10 ug/ml. The format is cell-based.
For data set [8], the system named is THP-1. The experiment in a line: Cytotoxicity against human THP1 cells at 3 ug/ml. The format is cell-based.
A short description of data set [9]: Growth inhibition of human THP1 cells. The format is cell-based. The conditions noted are these: THP-1 cells.
Data set [10] is described as follows: (§2) Growth inhibition of human HeLa cells by MTT assay. The format is cell-based. The conditions noted are these: HeLa cells. The essentials: (§3)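 Human cancer cell lines were exposed in vitro to a range of compound concentrations. Viability was read by MTT colorimetric assay, and GI50 and GI90 were derived from the concentration series.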
The subject of a further data set is HeLa. The description is as §2. The format is cell-based. The conditions noted are these: hela. The method, boiled down: as §3
Data set [11] is described as follows: (§4) Growth inhibition of human A549 cells by MTT assay. The conditions noted are these: A549 cells. The format is cell-based. The method, boiled down: as §3
The test system of another data set is A549. The description is as §4. The format is cell-based. To be noted: a549. The essentials:
as §3

Data set [12] is described as follows: (§5) Growth inhibition of human PANC1 cells by MTT assay. The format is cell-based, PANC-1. The conditions noted are these: PANC-1 cells. The method, boiled down: as §3
Another data set deals with PANC-1. The description is as §5. It counts as cell-based. To be noted: panc-1. The essentials:
as §3

The subject of data set [13] is Mycobacterium tuberculosis. The experiment in a line: Antitubercular activity against dormant stage of Mycobacterium tuberculosis H37Ra ATCC 25177 after 12 days by XRMA. It counts as functional, organism-based. The conditions noted are these: H37Ra ATCC 25177, 288 h. The essentials: as §1

SMILES strings stand for the structures. ≈ marks a conversion by molar mass, not a printed value.

For `Cc1nc(C)c(-c2nn(-c3ccc(F)cc3)cc2C2CC(c3cc(Br)ccc3O)=NN2)s1` (stereo unspecified), the inhibition at 30 µg/mL in [1] was 88.2%. In data set [2], the inhibition at 10 µg/mL was found to be 75.5%. For the same molecule, the inhibition at 3 µg/mL in [3] stood at 42.5%. The MIC90 in data set [4] came to 2.95 µM (≈ 1.51 µg/mL); in [5] it was 5.79 µM (≈ 2.97 µg/mL). Besides, the half-inhibitory concentration (IC50) stood at 410 nM in data set [4] and 310 nM in [13]. The Activity in the data set on THP-1 [6] amounted to 19.51%; in the data set on THP-1 [7], 14.69%; in the data set with THP-1 [8], 13.91%. For the same molecule, the GI50 in data set [9] is over 30 µg/mL; in data set [10] it was 21.6 µg/mL (≈ 42.2 µM); in [11], 81.4 µg/mL (≈ 159 µM); in data set [12], 76.4 µg/mL (≈ 149 µM). Moreover, the GI90 in the data set on HeLa came to 43.11 µg/mL (≈ 84.1 µM); in the data set on A549, 154.68 µg/mL (≈ 302 µM); in the data set with PANC-1, 115.65 µg/mL (≈ 226 µM).
Regarding `Cc1nc(C)c(-c2nn(-c3ccc(F)cc3)cc2C2CC(c3cc(Cl)c(C)cc3O)=NN2)s1` (stereo unspecified), the inhibition at 30 µg/mL in data set [1] turned out to be 95.6%. For the same molecule, the inhibition at 10 µg/mL in data set [2] is 43.5%. Further, in data set [3], the inhibition at 3 µg/mL amounted to 38.8%. In addition, the MIC90 in data set [4] is 8.59 µM (≈ 4.14 µg/mL); in data set [5] it was 9.65 µM (≈ 4.65 µg/mL). Besides, the IC50 in data set [4] was 1620 nM; in data set [13] it was 520 nM. Moreover, the results for the Activity in the data set with THP-1 [6], in the data set on THP-1 [7] and in the data set on THP-1 [8] were 17.93%, 10.66% and 9.1%, respectively. The 50% growth inhibitory concentration (GI50) was over 30 µg/mL in data set [9], over 250 µg/mL in data set [10], 146 µg/mL (≈ 302 µM) in data set [11] and 127 µg/mL (≈ 264 µM) in data set [12]. The GI90 in the data set with HeLa, in the data set on A549 and in the data set with PANC-1 was over 250 µg/mL each time.
On to `Cc1nc(C)c(-c2nn(-c3ccc(F)cc3)cc2C2CC(c3cc(Cl)ccc3O)=NN2)s1` (stereo unspecified), for which the inhibition at 30 µg/mL in [1] turned out to be 97.2%. Also, the inhibition at 10 µg/mL in data set [2] is 79.7%. In data set [3], the inhibition at 3 µg/mL was determined as 41.6%. The MIC90 was 1.5 µM (≈ 0.702 µg/mL) in data set [4] and 2.48 µM (≈ 1.16 µg/mL) in data set [5]. In addition, the values for the half-maximal inhibitory concentration (IC50) in data set [4] and in data set [13] were 360 nM and 60 nM, respectively. The Activity with THP-1 [6] is 17.04%; in the data set on THP-1 [7], 11.51%; in the data set with THP-1 [8], 7.09%. Moreover, the concentration for 50% growth inhibition (GI50) is over 30 µg/mL in [9], over 250 µg/mL in [10], over 250 µg/mL in [11] and over 250 µg/mL in data set [12]. The GI90 in the data set with HeLa, in the data set with A549 and with PANC-1 was over 250 µg/mL each time.
